From ChEMBL document CHEMBL1138564, “Microwave-induced synthesis and anti-microbial activities of 7,10,11,12-tetrahydrobenzo[c]acridin-8(9H)-one derivatives” (2009)
Values after ≈ are worked out from the molar mass of the structure shown. Active and inactive are the calls of the source. The calls are words filed in the database; no cut-off is given here.

Columns and labels:
Lipomyces lipofer = experiment: Antimicrobial activity against Lipomyces lipofer NCIM 3252 at 500 ug/disk after 72 hrs by disk diffusion method; type: functional
In short: (§1)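 Disc diffusion on Sabouraud's dextrose agar. 100 µl of fungal suspension at 10⁶ CFU/ml is spread on the plate. Discs carry test compounds at two loadings in DMSO; DMSO alone is the negative control. Clotrimazole disc is the positive reference. Plates are incubated at 27 °C for 72 h, and the zone of inhibition diameter is measured.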

Escherichia coli [1] = experiment: Antimicrobial activity against Escherichia coli NCIM 2065 at 500 ug/disk after 24 hrs by disk diffusion method; type: functional
In short: (§2)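 Disc diffusion on Mueller–Hinton agar. 100 µl of bacterial suspension at 10⁸ CFU/ml is spread on the plate. Discs carry test compounds at two loadings, dissolved in DMSO; DMSO alone serves as negative control. Ofloxacin disc is the positive reference. Plates are incubated at 37 °C for 24 h, and the inhibition zone diameter is measured.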

Aspergillus fumigatus = experiment: Antimicrobial activity against Aspergillus fumigatus NCIM 902 at 1000 ug/disk after 72 hrs by disk diffusion method; type: functional; in short: as §1
Aliivibrio fischeri [2] = experiment: Antimicrobial activity against Vibrio fischeri NCIM 2154 at 1000 ug/disk after 24 hrs by disk diffusion method; type: functional; conditions: NCIM 2154, 24 h, read-out: DIZ
In short: (§3)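 Disc diffusion. 100 µl of bacterial suspension at 10⁸ CFU/ml was spread on Mueller–Hinton agar. Discs loaded with test compound dissolved in DMSO were placed on the lawn, with a DMSO-only disc as negative control. Plates were incubated at 37 °C for 24 h, and the inhibition zone diameter was measured.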

Aspergillus parasiticus [3] = experiment: Antimicrobial activity against Aspergillus parasiticus NCIM 904 at 500 ug/disk after 72 hrs by disk diffusion method; type: functional; conditions: NCIM 904, 72 h, read-out: DIZ; in short: as §1
Rhodotorula mucilaginosa [4] = experiment: Antimicrobial activity against Rhodotorula rubra NCIM 3174 at 1000 ug/disk after 72 hrs by disk diffusion method; type: functional; conditions: NCIM 3174, 72 h, read-out: DIZ
In short: (§4)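 Fungal disc diffusion. 100 µl of suspension at 10⁶ CFU/ml was spread on Sabouraud's dextrose agar. Discs carrying test compound in DMSO were applied, with a DMSO-only disc as negative control. Plates were incubated at 27 °C for 72 h, and the zone of inhibition diameter was measured.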

Proteus vulgaris [5] = experiment: Antimicrobial activity against Proteus vulgaris NCIM 2027 at 1000 ug/disk after 24 hrs by disk diffusion method; type: functional; in short: as §2
Aliivibrio fischeri [6] = experiment: Antimicrobial activity against Vibrio fischeri NCIM 2154 at 500 ug/disk after 24 hrs by disk diffusion method; type: functional; in short: as §3
Aspergillus parasiticus [7] = experiment: Antimicrobial activity against Aspergillus parasiticus NCIM 904 after 72 hrs by serial dilution method; type: functional; conditions: NCIM 904, 72 h
In short: (§5)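 MIC by broth dilution in Sabouraud's dextrose broth, only for fungi sensitive in disc diffusion. Two-fold serial dilutions of compounds are made in 1 ml broth per tube, range 3.9 to 1000. Inoculated tubes are incubated at 27 °C for 72 h.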

Aspergillus flavus [8] = experiment: Antimicrobial activity against Aspergillus flavus NCIM 902 at 500 ug/disk after 72 hrs by disk diffusion method; type: functional; conditions: NCIM 902, 72 h, read-out: DIZ; in short: as §1
Trichoderma viride [9] = experiment: Antimicrobial activity against Trichoderma viride NCIM 1195 at 500 ug/disk after 72 hrs by disk diffusion method; type: functional; conditions: NCIM 1195, 72 h, read-out: DIZ; in short: as §4
Penicillium chrysogenum [10] = experiment: Antimicrobial activity against Penicillium chrysogenum NCIM 707 at 500 ug/disk after 72 hrs by disk diffusion method; type: functional; in short: as §1
[11] = system: Rhodococcus corynebacterioides; experiment: Antimicrobial activity against Corynebacterium rubrum NCIM 2252 at 1000 ug/disk after 24 hrs by disk diffusion method; type: functional; conditions: Rhodococcoides corynebacterioides; in short: as §2
Aspergillus flavus [12] = experiment: Antimicrobial activity against Aspergillus flavus NCIM 902 at 1000 ug/disk after 72 hrs by disk diffusion method; type: functional; conditions: NCIM 902, 72 h, read-out: DIZ; in short: as §1
Klebsiella aerogenes [13] = experiment: Antimicrobial activity against Klebsiella aerogenes NCIM 2239 at 1000 ug/disk after 24 hrs by disk diffusion method; type: functional; conditions: NCIM 2239, 24 h, read-out: DIZ; in short: as §2
Trichoderma viride [14] = experiment: Antimicrobial activity against Trichoderma viride NCIM 1195 after 72 hrs by serial dilution method; type: functional; conditions: NCIM 1195, 72 h
In short: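 MIC by broth dilution in Sabouraud's dextrose broth, run only on fungi found sensitive in the disc assay. Twofold serial dilutions were made in 1 ml broth per tube, covering 3.9 to 1000. Inoculated tubes were incubated at 27 °C for 72 h.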

Salmonella typhimurium = experiment: Antimicrobial activity against Salmonella Typhimurium NCIM 2501 at 1000 ug/disk after 24 hrs by disk diffusion method; type: functional, Salmonella enterica subsp. enterica serovar Typhimurium; conditions: Salmonella enterica, NCIM 2501, 24 h; read-out: DIZ; in short: as §3
Bacillus cereus [15] = experiment: Antimicrobial activity against Bacillus cereus NCIM 2155 at 500 ug/disk after 24 hrs by disk diffusion method; type: functional; conditions: NCIM 2155, 24 h, read-out: DIZ; in short: as §2
Trichoderma viride [16] = experiment: Antimicrobial activity against Trichoderma viride NCIM 1195 at 1000 ug/disk after 72 hrs by disk diffusion method; type: functional; conditions: NCIM 1195, 72 h, read-out: DIZ; in short: as §4
[17] = system: Rhodococcus corynebacterioides; experiment: Antimicrobial activity against Corynebacterium rubrum NCIM 2252 at 500 ug/disk after 24 hrs by disk diffusion method; type: functional; conditions: Rhodococcoides corynebacterioides; in short: as §2
Proteus vulgaris [18] = experiment: Antimicrobial activity against Proteus vulgaris NCIM 2027 at 500 ug/disk after 24 hrs by disk diffusion method; type: functional; in short: as §2
Bacillus cereus [19] = experiment: Antimicrobial activity against Bacillus cereus NCIM 2155 at 1000 ug/disk after 24 hrs by disk diffusion method; type: functional; conditions: NCIM 2155, 24 h, read-out: DIZ; in short: as §2
Escherichia coli [20] = experiment: Antimicrobial activity against Escherichia coli NCIM 2065 at 1000 ug/disk after 24 hrs by disk diffusion method; type: functional; conditions: NCIM 2065, 24 h, read-out: DIZ; in short: as §2
Escherichia coli [21] = experiment: Antimicrobial activity against Escherichia coli NCIM 2065 after 24 hrs by serial dilution method; type: functional; conditions: NCIM 2065, 24 h
In short: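 Broth dilution MIC in nutrient broth, run only for organisms found sensitive in disc diffusion. Compounds are two-fold serially diluted in 1 ml sterile broth per tube, spanning 3.9 to 1000. Inoculated tubes are incubated at 37 °C for 24 h.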

Bacillus subtilis = experiment: Antimicrobial activity against Bacillus subtilis NCIM 2063 at 500 ug/disk after 24 hrs by disk diffusion method; type: functional; in short: as §2
Aspergillus flavus [22] = experiment: Antimicrobial activity against Aspergillus flavus NCIM 902 after 72 hrs by serial dilution method; type: functional; conditions: NCIM 535, 72 h, in the assay text read “NCIM 535” for “NCIM 902”; in short: as §5
Pseudomonas aeruginosa [23] = experiment: Antimicrobial activity against Pseudomonas aeruginosa NCIM 2200 at 1000 ug/disk after 24 hrs by disk diffusion method; type: functional; in short: as §2
Penicillium chrysogenum [24] = experiment: Antimicrobial activity against Penicillium chrysogenum NCIM 707 at 1000 ug/disk after 72 hrs by disk diffusion method; type: functional; in short: as §1
Pseudomonas aeruginosa [25] = experiment: Antimicrobial activity against Pseudomonas aeruginosa NCIM 2200 at 500 ug/disk after 24 hrs by disk diffusion method; type: functional; in short: as §3
Klebsiella aerogenes [26] = experiment: Antimicrobial activity against Klebsiella aerogenes NCIM 2239 at 500 ug/disk after 24 hrs by disk diffusion method; type: functional; in short: as §2
Staphylococcus = experiment: Antimicrobial activity against Staphylococcus albus NCIM 2178 at 1000 ug/disk after 24 hrs by disk diffusion method; type: functional; in short: as §3
Rhodotorula mucilaginosa [27] = experiment: Antimicrobial activity against Rhodotorula rubra NCIM 3174 at 500 ug/disk after 72 hrs by disk diffusion method; type: functional; conditions: NCIM 3174, 72 h, read-out: DIZ; in short: as §4

Compound	zone of inhibition at 1000 µg/disc (Aliivibrio fischeri [2]) [mm]	zone of inhibition at 500 µg/disc (Aspergillus parasiticus [3]) [mm]	zone of inhibition at 1000 µg/disc (Rhodotorula mucilaginosa [4]) [mm]	diameter of the inhibition zone (DIZ) (Proteus vulgaris [5])	MIC (Aspergillus parasiticus [7]) [µg/mL]	zone of inhibition at 500 µg/disc (Aspergillus flavus [8]) [mm]	zone of inhibition at 500 µg/disc (Trichoderma viride [9]) [mm]	diameter of the inhibition zone (DIZ) (Penicillium chrysogenum [10])	diameter of the inhibition zone (DIZ) [11]	zone of inhibition at 1000 µg/disc (Aspergillus flavus [12]) [mm]	zone of inhibition at 1000 µg/disc (Klebsiella aerogenes [13]) [mm]	MIC (Trichoderma viride [14]) [µg/mL]	zone of inhibition at 1000 µg/disc (Salmonella typhimurium) [mm]	zone of inhibition at 500 µg/disc (Bacillus cereus [15]) [mm]	zone of inhibition at 1000 µg/disc (Trichoderma viride [16]) [mm]	diameter of the inhibition zone (DIZ) [17]	diameter of the inhibition zone (DIZ) (Proteus vulgaris [18])	zone of inhibition at 1000 µg/disc (Bacillus cereus [19]) [mm]	zone of inhibition at 1000 µg/disc (Escherichia coli [20]) [mm]	MIC (Escherichia coli [21]) [µg/mL]	further results
CC1(C)CC(=O)C2=C(C1)Nc1c(ccc3ccccc13)C2c1ccccc1Cl (centres undefined)	9	8	13	inactive	62.5 (≈ 161 µM)	8	7	inactive	inactive	10	9	125 (≈ 322 µM)	13	8	8	inactive	inactive	11	8	125 (≈ 322 µM)	zone of inhibition at 500 µg/disc (Lipomyces lipofer; NCIM 3252, 72 h, read-out: DIZ): 7 mm; zone of inhibition at 500 µg/disc (Escherichia coli [1]; NCIM 2065, 24 h, read-out: DIZ): 7 mm; zone of inhibition at 1000 µg/disc (Aspergillus fumigatus; NCIM 902, 72 h, read-out: DIZ): 8 mm; zone of inhibition at 500 µg/disc (Aliivibrio fischeri [6]; NCIM 2154, 24 h, read-out: DIZ): 7 mm; zone of inhibition at 500 µg/disc (Bacillus subtilis; NCIM 2063, 24 h, read-out: DIZ): 7 mm; MIC (Aspergillus flavus [22]): 62.5 µg/mL (≈ 161 µM); diameter of the inhibition zone (DIZ) (Pseudomonas aeruginosa [23]): inactive; diameter of the inhibition zone (DIZ) (Penicillium chrysogenum [24]): inactive; diameter of the inhibition zone (DIZ) (Pseudomonas aeruginosa [25]): inactive; diameter of the inhibition zone (DIZ) (Klebsiella aerogenes [26]): inactive; diameter of the inhibition zone (DIZ) (Staphylococcus): inactive; zone of inhibition at 500 µg/disc (Rhodotorula mucilaginosa [27]): 10 mm
CC1(C)CC(=O)C2=C(C1)Nc1c(ccc3ccccc13)C2c1ccccc1O (centres undefined)	8	10	14	inactive	3.9 (≈ 10.6 µM)	9	10	inactive	inactive	10	10	31.2 (≈ 84.4 µM)	11	7	12	inactive	inactive	10	8	125 (≈ 338 µM)	diameter of the inhibition zone (DIZ) (Lipomyces lipofer): inactive; diameter of the inhibition zone (DIZ) (Escherichia coli [1]): inactive; diameter of the inhibition zone (DIZ) (Aspergillus fumigatus): inactive; diameter of the inhibition zone (DIZ) (Aliivibrio fischeri [6]): inactive; diameter of the inhibition zone (DIZ) (Bacillus subtilis): inactive; MIC (Aspergillus flavus [22]): 62.5 µg/mL (≈ 169 µM); diameter of the inhibition zone (DIZ) (Pseudomonas aeruginosa [23]): inactive; diameter of the inhibition zone (DIZ) (Penicillium chrysogenum [24]): inactive; diameter of the inhibition zone (DIZ) (Pseudomonas aeruginosa [25]): inactive; zone of inhibition at 500 µg/disc (Klebsiella aerogenes [26]; NCIM 2239, 24 h, read-out: DIZ): 7 mm; diameter of the inhibition zone (DIZ) (Staphylococcus): inactive; zone of inhibition at 500 µg/disc (Rhodotorula mucilaginosa [27]): 10 mm
